Experimental data published in ChEMBL document CHEMBL1140227, “Histone deacetylase inhibitors through click chemistry” (J Med Chem, 2008).

What was measured:
[1] = tested on: MOLT-4; assay: Growth inhibition of human MOLT4 cells at 10 uM relative to control; format: functional; conditions: values are per cent of control
How it was run: (§1)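 Single-dose preliminary screen in the NCI human cancer cell line panel, run by the NIH. Percent inhibition of cell line growth was calculated by comparison with untreated samples.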

[2] = tested on: UACC-257; assay: Growth inhibition of human UACC257 cells at 10 uM relative to control; format: functional; conditions: values are per cent of control
How it was run: (§2)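 Single-dose NCI human tumour cell line screen, run by the NIH. Percent inhibition of cell line growth was calculated by comparison with untreated samples.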

[3] = tested on: T47D; assay: Growth inhibition of human T47D cells at 10 uM relative to control; format: functional; conditions: values are per cent of control; how it was run: as §2
[4] = tested on: UACC-62; assay: Growth inhibition of human UACC62 cells at 10 uM relative to control; format: functional; conditions: values are per cent of control; how it was run: as §2
[5] = tested on: A549; assay: Growth inhibition of human A549 cells at 10 uM relative to control; format: functional; conditions: values are per cent of control; how it was run: as §1
[6] = tested on: SK-MEL-2; assay: Growth inhibition of human SK-MEL-2 cells at 10 uM relative to control; format: functional; conditions: values are per cent of control; how it was run: as §1
[7] = biological target: Histone deacetylase 1 (Homo sapiens, UniProt Q13547); assay: Inhibition of human HDAC1
Sequence of Histone deacetylase 1 (Q13547 whole entry): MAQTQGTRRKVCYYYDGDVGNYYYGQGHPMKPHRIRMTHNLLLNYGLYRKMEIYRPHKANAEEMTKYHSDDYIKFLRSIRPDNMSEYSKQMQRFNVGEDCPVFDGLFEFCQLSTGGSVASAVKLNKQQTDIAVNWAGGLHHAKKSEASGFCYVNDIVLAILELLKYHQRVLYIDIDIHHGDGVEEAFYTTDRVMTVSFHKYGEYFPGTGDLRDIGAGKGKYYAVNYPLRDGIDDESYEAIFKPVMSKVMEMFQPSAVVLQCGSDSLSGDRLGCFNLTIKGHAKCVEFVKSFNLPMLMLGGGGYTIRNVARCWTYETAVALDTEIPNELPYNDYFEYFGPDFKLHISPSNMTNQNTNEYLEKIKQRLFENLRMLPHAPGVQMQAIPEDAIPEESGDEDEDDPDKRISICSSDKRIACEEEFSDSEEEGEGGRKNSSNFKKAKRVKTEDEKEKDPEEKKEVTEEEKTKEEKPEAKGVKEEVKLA

[8] = Growth inhibition of human RPMI8266 cells at 10 uM relative to control; format: functional; conditions: values are per cent of control; how it was run: as §1
[9] = tested on: SW-620; assay: Growth inhibition of human SW620 cells at 10 uM relative to control; format: functional; conditions: values are per cent of control; how it was run: as §2
[10] = tested on: SNB-75; assay: Growth inhibition of human SNB75 cells at 10 uM relative to control; format: functional; conditions: values are per cent of control; how it was run: as §2
[11] = tested on: 786-0; assay: Growth inhibition of human 786-0 cells at 10 uM relative to control; format: functional; conditions: values are per cent of control; how it was run: as §1
[12] = tested on: MDA-MB-468; assay: Growth inhibition of human MDA-MB-468 cells at 10 uM relative to control; format: functional; conditions: values are per cent of control; how it was run: as §1
[13] = tested on: MDA-MB-231; assay: Growth inhibition of human MDA-MB-231 cells at 10 uM relative to control; format: functional; conditions: values are per cent of control; how it was run: as §1
[14] = tested on: MDA-MB-435; assay: Growth inhibition of human MDA-MB-435 cells at 10 uM relative to control; format: functional; conditions: values are per cent of control; how it was run: as §1
[15] = cells; format: functional; conditions: Homo sapiens, Cancer cell lines
[16] = tested on: NCI-H226; assay: Growth inhibition of human NCI-H226 cells at 10 uM relative to control; format: functional; conditions: values are per cent of control; how it was run: as §1
[17] = tested on: NCI-H522; assay: Growth inhibition of human NCI-H522 cells at 10 uM relative to control; format: functional; conditions: values are per cent of control; how it was run: as §1
[18] = tested on: CCRF-CEM; assay: Growth inhibition of human CCRF-CEM cells at 10 uM relative to control; format: functional; conditions: values are per cent of control; how it was run: as §1
[19] = tested on: DU-145; assay: Growth inhibition of human DU145 cells at 10 uM relative to control; format: functional; conditions: values are per cent of control; how it was run: as §1
[20] = tested on: SK-MEL-28; assay: Growth inhibition of human SK-MEL-28 cells at 10 uM relative to control; format: functional; conditions: values are per cent of control; how it was run: as §1
[21] = tested on: OVCAR-5; assay: Growth inhibition of human OVCAR5 cells at 10 uM relative to control; format: functional; conditions: values are per cent of control; how it was run: as §1
[22] = tested on: LOX IMVI; assay: Growth inhibition of human LOXIMVI cells at 10 uM relative to control; format: functional; conditions: values are per cent of control; how it was run: as §1
[23] = tested on: HCC 2998; assay: Growth inhibition of human HCC2998 cells at 10 uM relative to control; format: functional; conditions: values are per cent of control; how it was run: as §1
[24] = tested on: SF-539; assay: Growth inhibition of human SF539 cells at 10 uM relative to control; format: functional; conditions: values are per cent of control; how it was run: as §1
[25] = cells; format: functional; conditions: Homo sapiens, Cancer cell lines; remark: listed apart in the source
[26] = tested on: OVCAR-8; assay: Growth inhibition of human OVCAR8 cells at 10 uM relative to control; format: functional; conditions: values are per cent of control; how it was run: as §1
[27] = tested on: UO-31; assay: Growth inhibition of human UO31 cells at 10 uM relative to control; format: functional; conditions: values are per cent of control; how it was run: as §2
[28] = tested on: K562; assay: Growth inhibition of human K562 cells at 10 uM relative to control; format: functional; conditions: values are per cent of control; how it was run: as §1
[29] = tested on: HOP-92; assay: Growth inhibition of human HOP92 cells at 10 uM relative to control; format: functional; conditions: values are per cent of control; how it was run: as §1
[30] = tested on: RXF 393; assay: Growth inhibition of human […] cells; format: functional
[31] = tested on: NCI-H460; assay: Growth inhibition of human NCI-H460 cells at 10 uM relative to control; format: functional; conditions: values are per cent of control; how it was run: as §1
[32] = tested on: SNB-19; assay: Growth inhibition of human SNB19 cells at 10 uM relative to control; format: functional; conditions: values are per cent of control; how it was run: as §1
[33] = tested on: OVCAR-3; assay: Growth inhibition of human OVCAR-3 cells at 10 uM relative to control; format: functional; conditions: values are per cent of control; how it was run: as §1
[34] = tested on: Leukemia cell; assay: cells; format: functional; conditions: Homo sapiens

**Q.** Which growth, % of control at 10 µM [1] does the source give for `O=C(/C=C/c1cn(C/C=C/c2ccccc2)nn1)NO` here?
**A.** -7.12%

**Q.** What about the growth, % of control at 10 µM [2] of the same compound?
**A.** -32.1%

**Q.** And the growth, % of control at 10 µM [3]?
**A.** -11.9%

**Q.** What about the growth, % of control at 10 µM [4] of the same compound?
**A.** -71.2%

**Q.** And the growth, % of control at 10 µM [5]?
**A.** -8.94%

**Q.** And the growth, % of control at 10 µM [6]?
**A.** -51.7%

**Q.** And the IC50 [7]?
**A.** 104 nM

**Q.** What about the growth, % of control at 10 µM [8] of the same compound?
**A.** -13.9%

**Q.** And the growth, % of control at 10 µM [9]?
**A.** -61.5%

**Q.** What about the growth, % of control at 10 µM [10] of the same compound?
**A.** 16.7%

**Q.** And the growth, % of control at 10 µM [11]?
**A.** -36.1%

**Q.** What about the growth, % of control at 10 µM [12] of the same compound?
**A.** 45.8%

**Q.** And the growth, % of control at 10 µM [13]?
**A.** 20.9%

**Q.** What about the growth, % of control at 10 µM [14] of the same compound?
**A.** 21.3%

**Q.** What about the inhibition at 10 µM [15] of the same compound?
**A.** 1%

**Q.** What about the growth, % of control at 10 µM [16] of the same compound?
**A.** 23.7%

**Q.** And the growth, % of control at 10 µM [17]?
**A.** 8.32%

**Q.** What about the growth, % of control at 10 µM [18] of the same compound?
**A.** 9.16%

**Q.** And the growth, % of control at 10 µM [19]?
**A.** -28.7%

**Q.** And the growth, % of control at 10 µM [20]?
**A.** -15%

**Q.** And the growth, % of control at 10 µM [21]?
**A.** 1.43%

**Q.** And the growth, % of control at 10 µM [22]?
**A.** -72.6%

**Q.** And the growth, % of control at 10 µM [23]?
**A.** -1.33%

**Q.** What about the growth, % of control at 10 µM [24] of the same compound?
**A.** 5.16%

**Q.** And the growth percent at 10 µM [25]?
**A.** 8%

**Q.** And the growth, % of control at 10 µM [26]?
**A.** 1.24%

**Q.** What about the growth, % of control at 10 µM [27] of the same compound?
**A.** 0.73%

**Q.** And the growth, % of control at 10 µM [28]?
**A.** -10.9%

**Q.** What about the growth, % of control at 10 µM [29] of the same compound?
**A.** -42%

**Q.** And the GI50 [30]?
**A.** < 10 nM

**Q.** And the growth, % of control at 10 µM [31]?
**A.** 7.36%

**Q.** And the growth, % of control at 10 µM [32]?
**A.** -12.4%

**Q.** What about the growth, % of control at 10 µM [33] of the same compound?
**A.** -16.2%

**Q.** And the inhibition at 10 µM [34]?
**A.** -6%
